Results from ChEMBL document CHEMBL4196152, “Controlling Ca2+ Permeable α-Amino-3-hydroxy-5-methyl-4-isoxazolepropionic Acid (AMPA) Receptors with Photochromic Ion Channel Blockers” (J Med Chem, 2018).

Columns and labels:
Assay type in all cases: cell-based
[1] = target: Glutamate receptor 1 (Rattus norvegicus) (UniProt P19490); test: Inhibition of rat GluA1 flip isoform expressed in Xenopus laevis oocytes assessed as inhibition of L-Glu-evoked currents at 100 nM under dark condition at -80 mV membrane potential by two electrode voltage-clamp assay
Method in brief: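 TEVC on stage V–VI Xenopus laevis oocytes injected with GluA1 cRNA (13–46 nL) and recorded 1–3 days later at −80 mV and 23 °C. Bath solution (mM): 115 NaCl, 2 KCl, 5 HEPES, 1.8 BaCl₂, pH 7.6. Antagonist was co-applied with 300 µM L-glutamate in a dark room. Current was normalized to agonist alone; mean ± SEM, n = 3–16 oocytes.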

[2] = target: T1, Glutamate receptor 1 (Rattus norvegicus, UniProt P19490); test: Inhibition of rat GluA1 flip isoform expressed in Xenopus laevis oocytes assessed as inhibition of L-Glu-evoked currents under illumination with blue light at 470 nanometer at -80 mV membrane potential by two electrode voltage-clamp assay
Method in brief: (§1)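 TEVC at −80 mV, 23 °C, on oocytes 1–3 days after cRNA injection. Bath: 115 NaCl, 2 KCl, 5 HEPES, 1.8 BaCl2 (mM), pH 7.6. Antagonist co-applied with 300 µM L-Glu; current normalized to agonist alone. Dark runs done in a dark room. IC50 from pooled data of 3–10 oocytes, fitted with a Hill equation. Single-concentration screens used 100 nM and 10 nM.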

[3] = target: T2, Glutamate NMDA receptor; Grin1/Grin2a (Rattus norvegicus, UniProt P35439+Q00959); test: Inhibition of rat GluN1a/GluN2A expressed in Xenopus laevis oocytes assessed as inhibition of L-Glu and Gly-evoked currents under dark condition at -80 mV membrane potential by two electrode voltage-clamp assay
Method in brief: (§2)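 Oocytes injected with a 1:10 GluN1:GluN2A cRNA ratio and clamped at −80 mV by TEVC, 23 °C. Bath: 115 NaCl, 2 KCl, 5 HEPES, 1.8 BaCl2 (mM), pH 7.6. Antagonist co-applied with 100 µM L-Glu plus 100 µM glycine; response normalized to agonist alone. Dark runs done in a dark room. IC50 fitted with a Hill equation to pooled data from 3–10 oocytes.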

[4] = target: T2, Glutamate NMDA receptor; Grin1/Grin2a; test: Inhibition of rat GluN1a/GluN2A expressed in Xenopus laevis oocytes assessed as inhibition of L-Glu and Gly-evoked currents under illumination with blue light at 470 nanometer condition at -80 mV membrane potential by two electrode voltage-clamp assay; method in brief: as §2
[5] = target: Glutamate receptor 1 (Rattus norvegicus) (UniProt P19490); test: Inhibition of rat GluA1 flip isoform expressed in Xenopus laevis oocytes assessed as inhibition of L-Glu-evoked currents at 100 nM under illumination with blue light at 470 nanometer at -80 mV membrane potential by two electrode voltage-clamp assay; method in brief: as §1
[6] = target: T1, Glutamate receptor 1; test: Inhibition of rat GluA1 flip isoform expressed in Xenopus laevis oocytes assessed as inhibition of L-Glu-evoked currents under dark condition at -80 mV membrane potential by two electrode voltage-clamp assay; method in brief: as §1
[7] = target: T3, Glutamate NMDA receptor; Grin1/Grin2a (Rattus norvegicus) (UniProt P35439+Q00959); test: Ratio of IC50 for inhibition of rat GluN1a/GluN2A expressed in Xenopus laevis oocytes under illumination with blue light at 470 nanometer condition to IC50 for inhibition of rat GluN1a/GluN2A expressed in Xenopus laevis oocytes under dark condition; method in brief: as §2
[8] = target: T3, Glutamate NMDA receptor; Grin1/Grin2a (Rattus norvegicus); test: Inhibition of rat GluN1a/GluN2A expressed in Xenopus laevis oocytes assessed as inhibition of L-Glu and Gly-evoked currents at 100 nM under illumination with blue light at 470 nanometer condition at -80 mV membrane potential by two electrode voltage-clamp assay; method in brief: as §2
[9] = target: T3, Glutamate NMDA receptor; Grin1/Grin2a (Rattus norvegicus); test: Inhibition of rat GluN1a/GluN2A expressed in Xenopus laevis oocytes assessed as inhibition of L-Glu and Gly-evoked currents at 100 nM under dark condition at -80 mV membrane potential by two electrode voltage-clamp assay
Method in brief: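 Xenopus laevis oocytes (stage V–VI) were injected with GluN1 and GluN2A cRNA at a 1:10 ratio. Two-electrode voltage clamp was done 1–3 days post-injection at −80 mV and 23 °C in 115 NaCl/2 KCl/5 HEPES/1.8 BaCl₂ (mM), pH 7.6. Antagonist was co-applied with 100 µM L-glutamate plus 100 µM glycine in a dark room. Current was normalized to agonist-only; mean ± SEM, n = 3–16.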

Glutamate receptor 1 (Rattus norvegicus), sequence (P19490 whole entry, canonical isoform): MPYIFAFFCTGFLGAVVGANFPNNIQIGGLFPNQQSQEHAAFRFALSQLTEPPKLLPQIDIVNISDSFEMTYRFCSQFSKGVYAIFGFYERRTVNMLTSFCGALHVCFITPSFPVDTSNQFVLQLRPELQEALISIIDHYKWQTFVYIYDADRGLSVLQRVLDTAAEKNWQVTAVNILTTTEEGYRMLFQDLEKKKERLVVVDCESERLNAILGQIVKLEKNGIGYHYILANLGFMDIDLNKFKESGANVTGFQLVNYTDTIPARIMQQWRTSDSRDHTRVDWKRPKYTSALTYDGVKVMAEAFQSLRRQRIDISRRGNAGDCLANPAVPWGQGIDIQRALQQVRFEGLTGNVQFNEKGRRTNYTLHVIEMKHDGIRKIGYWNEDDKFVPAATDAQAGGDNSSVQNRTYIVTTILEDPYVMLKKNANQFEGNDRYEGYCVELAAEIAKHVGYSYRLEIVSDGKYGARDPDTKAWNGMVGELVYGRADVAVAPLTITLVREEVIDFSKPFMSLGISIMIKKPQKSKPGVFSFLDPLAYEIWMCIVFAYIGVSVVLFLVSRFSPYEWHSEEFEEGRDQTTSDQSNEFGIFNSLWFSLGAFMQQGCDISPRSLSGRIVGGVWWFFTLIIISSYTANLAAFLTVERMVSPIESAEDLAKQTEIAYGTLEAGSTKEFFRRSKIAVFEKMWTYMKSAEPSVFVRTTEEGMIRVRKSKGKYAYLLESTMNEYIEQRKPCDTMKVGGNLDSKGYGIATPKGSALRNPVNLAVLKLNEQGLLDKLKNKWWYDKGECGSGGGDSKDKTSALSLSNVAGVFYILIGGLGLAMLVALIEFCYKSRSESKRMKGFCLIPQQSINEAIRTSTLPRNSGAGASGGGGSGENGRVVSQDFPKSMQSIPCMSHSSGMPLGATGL
T1 sequence (P19490 whole entry, canonical isoform): as above

inhibition [1] | Compound | also measured
20 to 50% | CCN(CC)c1ccc(/N=N/c2cccc(C(=O)NCCCCCCCCCNCCCNC(=O)[C@@H](N)CCCNC(=N)N)c2)cc1 | 
20 to 50% | CCN(CC)c1ccc(/N=N/c2ccc(C(=O)NCCCCCCCCCNCCCNC(=O)[C@@H](N)CCCNC(=N)N)cc2)cc1 | 
 | N=C(N)NCCC[C@H](N)C(=O)NCCCCCCCCNCCCCNC(=O)[C@H](CC(N)=O)NC(=O)c1cccc(/N=N/c2ccccc2)c1 | inhibition [9]: 70 to 80%
20 to 50% | CCN(CC)c1ccc(/N=N/c2cccc(C(=O)N[C@@H](CC(N)=O)C(=O)NCCCCCCCCCNCCCNC(=O)[C@@H](N)CCCNC(=N)N)c2)cc1 | 
 | N=C(N)NCCC[C@H](N)C(=O)NCCCCCCCCNCCCCNC(=O)[C@H](CC(N)=O)NC(=O)c1ccc(/N=N/c2ccccc2)cc1 | inhibition [9]: 70 to 80%
20 to 50% | CN(C)c1ccc(/N=N/c2ccc(C(=O)N[C@@H](CC(N)=O)C(=O)NCCCCCCCCCNCCCNC(=O)[C@@H](N)CCCNC(=N)N)cc2)cc1 | 
> 70% | CN(C)c1ccc(/N=N/c2cccc(C(=O)N[C@@H](CC(N)=O)C(=O)NCCCCNCCCCCCCCNC(=O)[C@@H](N)CCCNC(=N)N)c2)cc1 | 
 | N=C(N)NCCC[C@H](N)C(=O)NCCCNCCCCCCCCCNC(=O)c1cccc(/N=N/c2ccccc2)c1 | inhibition [9]: 70 to 80%
20 to 50% | CN(C)c1ccc(/N=N/c2ccc(C(=O)NCCCCCCCCCNCCCNC(=O)[C@@H](N)CCCNC(=N)N)cc2)cc1 | 
20 to 50% | CN(C)c1ccc(/N=N/c2cccc(C(=O)N[C@@H](CC(N)=O)C(=O)NCCCCCCCCCNCCCNC(=O)[C@@H](N)CCCNC(=N)N)c2)cc1 | 
> 70% | CN(C)c1ccc(/N=N/c2ccc(C(=O)N[C@@H](CC(N)=O)C(=O)NCCCCNCCCCCCCCNC(=O)[C@@H](N)CCCNC(=N)N)cc2)cc1 | 
20 to 50% | CCN(CC)c1ccc(/N=N/c2ccc(C(=O)N[C@@H](CC(N)=O)C(=O)NCCCCCCCCCNCCCNC(=O)[C@@H](N)CCCNC(=N)N)cc2)cc1 | 
> 70% | CCN(CC)c1ccc(/N=N/c2cccc(C(=O)N[C@@H](CC(N)=O)C(=O)NCCCCNCCCCCCCCNC(=O)[C@@H](N)CCCNC(=N)N)c2)cc1 | 
20 to 50% | CN(C)c1ccc(/N=N/c2cccc(C(=O)NCCCCCCCCCNCCCNC(=O)[C@@H](N)CCCNC(=N)N)c2)cc1 | 

Compound | inhibition [1] | also measured
CCN(CC)c1ccc(/N=N/c2ccc(C(=O)N[C@@H](CC(N)=O)C(=O)NCCCCCCCCNCCCCNC(=O)[C@@H](N)CCCNC(=N)N)cc2)cc1 | 60% | IC50 [2]: 61 nM; IC50 [3]: 1100 nM; IC50 [4]: 1200 nM; inhibition [5]: 20%; IC50 [6]: 8 nM; Ratio IC50 [7]: 8; inhibition [8]: < 5%; inhibition [9]: < 5%
